This is a sample that favours compounds with a hit; in the whole collection about 5.1% have one here.
STAT1 inh – STAT1 signaling inhibitors, primary screen, cell-based, HTS, luciferase reporter; NIH 3T3 STAT1-luciferase reporter, IFN-gamma, luminescence; inhibition, % at 5.5 µM; 200,000 tested, 0.35% active;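 active means inhibition above a set limit, the mean inhibition across all tested compounds plus 3 SD, cut at about 34% in these data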
STAT1 act – STAT1 signaling activators, primary screen, cell-based, HTS, luciferase reporter | activation (% of control), % at 5.5 µM | 200,000 tested, 2.6% active | NIH 3T3 STAT1-luciferase reporter, IFN-gamma, luminescence; 100% = IFN-gamma alone, no compound;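 active means activation above the screen-wide mean activation plus 3 SD, cut at about 130% in these data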
STAT3 inh – IL-6 driven STAT3 reporter inhibitors, primary screen, U3A cells, luciferase, luminescence, MLSCN library; inhibition, % at 5.5 µM; 190,000 tested, 0.89% active; IL-6 STAT3-luciferase reporter; host cell line lacks STAT1;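 active means inhibition above the mean inhibition across all screened compounds plus 3 SD, cut at about 44% in these data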
NF-kB expr up – activators of NF-kB expression in neurons, primary screen, cell-based, HTS; human neuronal cells, NF-kB reporter expression; hits give high values; fold change at 12.5 µM; 190,000 tested, 1.6% active; AID 1239, 2008; in the data active means fold change above about 3.3
STAT3 act – IL-6 driven STAT3 reporter potentiators, primary screen, U3A cells, luciferase, luminescence, MLSCN library | AID 871, 2007 | activation (% of control), % at 5.6 µM | IL-6 STAT3-luciferase reporter; 100% = signal with IL-6 EC80 alone | 190,000 tested, 0.91% active;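 active means activation above the screen-wide mean of compound activation plus 3 SD, cut at about 130% in these data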
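system = STAT3-luciferase reporter U3A cells | reagent = IL-6 stimulus at 33 ng/mL final | timing = 1 h compound pre-exposure, 6 h IL-6 stimulation, 37 °C | measured by = luminescence | evaluation = % activation versus median of IL-6-stimulated wells | control set = IL-6-only wells as 100% reference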
APP 5'UTR act – activators of APP 5'UTR luciferase reporter, primary screen, SH-SY5Y cells; SH-SY5Y APP 5'UTR luciferase reporter, luminescence; zero percent = DMSO vehicle wells; activation, % at 2 µM; AID 1276, 2008; 190,000 tested, 1% active;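 active means activation above a set limit, based on mean plus 3 SD of controls, cut at about 140% in these data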
STAT1 activ conf – STAT1 signaling activators, confirmation, cell-based, HTS, luciferase reporter | activation (% of control), % at 5.7 µM | NIH 3T3 STAT1-luciferase reporter, IFN-gamma potentiation, luminescence; 100% = IFN-gamma EC80 alone, no compound | 1,200 tested, 97% active | shares compounds with STAT1 act;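 active means activation above a set limit carried over from the earlier primary STAT1 screen, cut at about 140% in these data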
NFkB act – NF-kB reporter activators, TNF-alpha stimulated, counter-screen for STAT1 activator project, cell-based, HEK293T, luciferase luminescence | shares compounds with STAT1 act | 100% = TNF-alpha with vehicle only | activation (% of control), % at 5.7 µM | 1,200 tested, 43% active | AID 1306, 2008;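 active means activation above the mean of solvent-only control wells plus 3 SD, set per campaign, cut at about 130% in these data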;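 further: TNF-alpha given at a submaximal dose yielding about 80% of full reporter signal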
STAT3 act STAT1c – STAT3 reporter activation by STAT1 hits, confirmation, counter-screen for STAT1 activator project, U3A cells, luciferase, luminescence; shares compounds with STAT1 act; IL-6; cells lack STAT1; 100 = IL-6 alone, no compound effect; activation (% of control), % at 5.7 µM; 1,200 tested, 46% active; AID 1316, 2008;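 active means activation above the solvent-only control well mean plus 3 SD, set per plate batch, cut at about 110% in these data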;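 further: higher means more STAT3 reporter activation so hits are non-selective activators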
A number is an active result; n = inactive; x = no result shown.

SMILES | STAT1 inh | STAT1 act | STAT3 inh | NF-kB expr up | STAT3 act | APP 5'UTR act | STAT1 activ conf | NFkB act | STAT3 act STAT1c
COC(=O)c1c(-c2ccccc2)csc1NC(=O)c1ccco1 | n | 173.9 | n | n | n | n | 194.5 | 135.5 | n
N/C(=N\OC(=O)COc1ccccc1Cl)c1ccccn1 | n | 178 | n | 7.3 | n | 201 | 207 | 139 | 116
COc1ccc(-c2nc3ccccc3s2)cc1NC(C)=O | n | 173.0 | n | n | n | 153.7 | 194.6 | n | 119.0
O=C(O)c1ccc(N/N=C/c2ccc(-c3ccccc3)cc2)cc1 | n | 220 | n | 10 | n | 186 | 321 | 162 | n
FC(F)(F)c1cnc2c(-c3ccccc3)n[nH]c2c1 | n | 161 | n | n | n | n | 137 | n | n
O=C(CCc1nnc(CCCc2ccccc2)o1)NC(C1CC1)C1CC1 | n | 153.6 | n | 5.82 | n | n | 205.9 | 145.0 | 128.9
Cc1ccc(S(=O)(=O)N(C)c2ccc3sc(C)nc3c2)cc1 | n | n | n | n | n | n | x | x | x
CCN(CC)CC(=O)Nc1ccc(C)cc1Br | n | n | n | n | n | n | x | x | x
Cc1ccc(/C=C(\C#N)C(=O)Nc2ccccn2)o1 | n | 187.1 | n | 4.27 | n | n | 205.2 | 137.8 | 111.2
Cc1sc(NC(=O)c2ccco2)nc1-c1ccccc1 | n | 201.7 | n | 6.88 | n | 170.5 | 236.6 | 135.1 | 112.2
N#Cc1ccc(NC(=O)CCc2nc3ccccc3s2)cc1 | n | n | n | n | n | n | x | x | x
O=C(NC1CC1)C1=C[C@H](C2CCCCC2)C[C@H](OCc2ccc(CO)cc2)O1 | n | 158.1 | x | n | x | n | n | n | n
CCCNC(=O)c1nc(C)n(-c2ccc([N+](=O)[O-])cc2)n1 | n | n | n | n | n | n | x | x | x
O=C(/C=C/c1ccc(F)cc1)N1CCCc2ccccc21 | n | n | n | n | n | n | x | x | x
COc1cccc(NC(=O)Nc2ccc(C(C)(C)C)cc2)c1 | n | 151 | n | 4.3 | n | n | 178 | n | n
O=C(NC1=NCCS1)c1sc2cc(F)ccc2c1Cl | n | 172 | n | 4.8 | n | n | 209 | n | 150
CCc1cc2c(=O)[nH]c(-c3ccccn3)nc2s1 | n | 152 | n | n | n | n | 189 | 137 | n
O=C(NCc1cccs1)c1cc(-c2ccccc2)on1 | n | n | n | n | n | n | x | x | x
CC(C)C(=O)Nc1ncc(Cc2ccccc2Cl)s1 | n | n | n | n | n | n | x | x | x
CCOc1ccccc1C1CC(=O)Nc2cc3c(cc21)OCO3 (stereo unspecified) | n | n | n | n | n | n | x | x | x
COc1ccc(S(=O)(=O)n2cnc(C)c2)cc1 | n | n | n | n | n | n | x | x | x
COc1ccc([N+](=O)[O-])cc1/C=N/Nc1nn[nH]n1 | n | n | n | n | n | n | x | x | x
CN(Cc1cccc(-n2cccn2)c1)C(=O)CCc1nnc(C2CCCCC2)o1 | n | n | n | n | n | n | x | x | x
COc1ccc(CNC(=O)c2c(C)nc3ccccn23)cc1 | n | n | n | n | n | n | x | x | x
O=C1c2ccccc2C(=O)N1CCc1c[nH]c2ccccc12 | n | 158 | n | 4.6 | n | n | 177 | n | n
SMILES | STAT1 inh | STAT1 act | STAT3 inh | NF-kB expr up | STAT3 act | APP 5'UTR act | STAT1 activ conf | NFkB act | STAT3 act STAT1c
S=C(Nc1ccc(Cl)c(Cl)c1)N1CCOCC1 | n | n | n | n | n | n | x | x | x
CN(C)S(=O)(=O)c1ccc(/C(O)=C2/C(=O)C(=O)N(Cc3cccnc3)C2c2cccs2)cc1 (stereo unspecified) | n | n | n | x | n | n | x | x | x
Cc1cc(C(=O)Cn2cc(C(F)(F)F)ccc2=O)c(C)n1-c1ccccc1 | n | n | n | n | n | n | x | x | x
COc1cc(SC)ccc1C(=O)Nc1ncc(Cl)cc1Cl | n | 151 | n | 3.8 | n | 142 | 174 | n | n
CCNC(=O)c1ccc(C2SCC(=O)N2CCc2ccccc2)cc1 (stereo unspecified) | n | n | n | n | n | n | x | x | x
O=c1cc(/C=C/c2ccccc2)oc2ccccc12 | n | 156 | n | 4.6 | n | n | 192 | 136 | 124
CCOCC(=O)Nc1nc2ccc(OCC)cc2s1 | n | 152 | n | n | n | n | 167 | n | n
COc1cccc(C2=Nn3c(nnc3-c3ccccc3O)SC2)c1 | n | n | n | n | n | n | x | x | x
O=[N+]([O-])c1cc(S(=O)(=O)C(F)(F)F)ccc1Sc1nc2ccccc2s1 | n | n | n | n | n | n | x | x | x
O=C(CSc1nnc2ccccn12)c1ccc2c(c1)OCCO2 | n | 158 | n | n | n | n | 186 | n | 130
O=C(CN1CCSCC1)c1c[nH]c2ccccc12 | n | n | n | n | n | n | x | x | x
COc1ccc(-c2ccc3ccccc3n2)cc1OC | n | 170 | n | 3.3 | n | 143 | 195 | 136 | 111
CCOc1ccc(NC(=O)c2ccccc2CO)cc1 | n | n | n | n | n | n | x | x | x
Cc1occc1C(=O)Nc1cc(C(C)(C)C)on1 | n | 152 | n | 4.5 | n | 148 | 191 | n | 122
CCOC(=O)/C=C/COc1ccccc1[N+](=O)[O-] | n | 154 | n | n | n | n | 146 | n | n
O=C(Nc1ccc(N2CCCCC2)cc1)c1cc([N+](=O)[O-])cc([N+](=O)[O-])c1 | n | n | n | n | n | n | x | x | x
Cn1nnnc1NCc1cccc(Cl)c1Cl | n | n | n | n | n | n | x | x | x
C/C(=N/NC(=O)CN1CCN(S(=O)(=O)c2ccc(Br)cc2)CC1)c1ccco1 | n | n | n | n | n | n | x | x | x

Compound activity: PubChem BioAssay, several laboratories
